Experimental data from ChEMBL document CHEMBL4270536, “Preparation, characterisation and biological evaluation of new N-phenyl amidobenzenesulfonates and N-phenyl ureidobenzenesulfonates inducing DNA double-strand breaks. Part 3. Modulation of ring A” (Eur J Med Chem, 2018).
The source made the active and inactive calls. No cut-off for these calls is given here.

Key:
HT-1080 = assay: Antiproliferative activity against human HT1080 cells after 48 hrs by SRB assay; assay type: functional, cell-based; details: HT-1080, 48 h
In short: (§1)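 Cells grown in DMEM with 5% FBS at 37 C; seeded per well at 2.5 x 10^3 (HT-1080), 4.0 x 10^3 (HT-29), 3.0 x 10^3 (M21) or 2.5 x 10^3 (MCF7). Drugs from 40 mM DMSO stock, serial dilutions, final 100 µM to 78 nM, DMSO <0.5%.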

M21 [1] = assay: Antiproliferative activity against human M21 cells after 48 hrs by SRB assay; assay type: functional, cell-based; details: M21, 48 h; in short: as §1
MCF7 = assay: Antiproliferative activity against human MCF7 cells after 48 hrs by SRB assay; assay type: functional, cell-based; details: MCF7, 48 h; in short: as §1
HT-29 = assay: Antiproliferative activity against human HT-29 cells after 48 hrs by SRB assay; assay type: functional, cell-based; details: HT-29, 48 h; in short: as §1
M21 [2] = assay: Cell cycle arrest in human M21 cells assessed as accumulation at G0/G1 phase at 2 times IC50 after 24 hrs by DAPI staining based flow cytometry relative to control; assay type: functional
In short: (§2)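 Flow cytometry in M21 cells seeded in six-well plates, allowed 24 h, then exposed 24 h to drug (2- or 5-fold IC50); DMSO 0.5% control. Trypsinized, PBS-washed, fixed in ice-cold EtOH, stained with 2 mg/mL DAPI in PBS; sub-G1, G0/G1, S and G2/M fractions measured on LSR II cytometer.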

M21 [3] = assay: Cell cycle arrest in human M21 cells assessed as accumulation at G2/M phase at 2 times IC50 after 24 hrs by DAPI staining based flow cytometry relative to control; assay type: functional; in short: as §2
M21 [4] = assay: Cell cycle arrest in human M21 cells assessed as accumulation at S phase at 2 times IC50 after 24 hrs by DAPI staining based flow cytometry relative to control; assay type: functional; in short: as §2
M21 [5] = assay: Cell cycle arrest in human M21 cells assessed as accumulation at sub-G1 phase at 2 times IC50 after 24 hrs by DAPI staining based flow cytometry relative to control; assay type: functional; in short: as §2
M21 [6] = assay: Induction of DNA damage in human M21 cells assessed as increase in gammaH2Ax level at 5 times IC50 after 24 hrs by immunofluorescence based epifluorescence microscopy
[7] = Alkylating activity at DNA (unknown origin) after 90 mins by colorimetric NBP assay; assay type: functional
In short: (§3)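 NBP alkylation kinetics (Bardos colorimetric method): 400 nmol drug in 1 mL ethanol mixed with 1 mL NBP (10% v/v in 95% ethanol), 1 mL 50 mM acetate buffer pH 4.3 and 1 mL ethanol, kept on ice, then heated at 80 C in shaking water bath; stopped on ice 5 min after 0, 30, 60, 90 min. Rate constant from linear regression of absorbance curve; chlorambucil as positive control.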

[8] = Alkylating activity at DNA (unknown origin) after 90 mins by colorimetric NBP assay relative to chlorambucil; assay type: functional; in short: as §3
M21 [9] = assay: Cell cycle arrest in human M21 cells assessed as accumulation at G2/M phase at 2 times IC50 after 24 hrs by DAPI staining based flow cytometry relative to control
M21 [10] = assay: Cell cycle arrest in human M21 cells assessed as accumulation at sub-G1 phase at 2 times IC50 after 24 hrs by DAPI staining based flow cytometry relative to control
M21 [11] = assay: Cell cycle arrest in human M21 cells assessed as accumulation at S phase at 2 times IC50 after 24 hrs by DAPI staining based flow cytometry relative to control
M21 [12] = assay: Cell cycle arrest in human M21 cells assessed as accumulation at G0/G1 phase at 2 times IC50 after 24 hrs by DAPI staining based flow cytometry relative to control

Compound | IC50 (HT-1080) [µM] | IC50 (M21 [1]) [µM] | IC50 (MCF7) [µM] | IC50 (HT-29) [µM] | Activity (M21 [2]) [%] | Activity (M21 [3]) [%] | Activity (M21 [4]) [%] | Activity (M21 [5]) [%] | Activity (M21 [6]) | K [7] [×10⁻³ /s] | fold change (FC) [8] | Activity (M21 [9]) [%] | Activity (M21 [10]) [%] | Activity (M21 [11]) [%] | Activity (M21 [12]) [%]
CC(=O)Nc1ccc(S(=O)(=O)Oc2ccccc2I)cc1 | 17 | 27 | 27 | 23 | – | – | – | – | – | – | – | – | – | – | –
CC(C)(C)C(=O)Nc1ccc(S(=O)(=O)Oc2ccccc2I)cc1 | 2.6 | 8.3 | 6.6 | 9.5 | 55 | 15.9 | 29.1 | 0 | – | – | – | – | – | – | –
CCC(=O)Nc1ccc(S(=O)(=O)Oc2ccccc2I)cc1 | 7.2 | 11 | 8.1 | 11 | 60.4 | 11.4 | 28 | 0.2 | Active | 0.49 | 11 | – | – | – | –
O=C(NCC1CCCC1)Nc1ccc(S(=O)(=O)Oc2ccccc2I)cc1 | 6.1 | 7.6 | 6.6 | 7.6 | – | – | – | – | – | – | – | 24.8 | 0.1 | 18.9 | 56.2
CC(C)C(=O)Nc1ccc(S(=O)(=O)Oc2ccccc2I)cc1 | 3.3 | 13 | 8.1 | 13 | 62 | 14.2 | 23.6 | 0.2 | – | – | – | – | – | – | –
CCNC(=O)Nc1ccc(S(=O)(=O)Oc2ccccc2CC)cc1 | – | – | – | – | – | – | – | – | – | 0.032 | 170 | – | – | – | –
CCCCCC(=O)Nc1cccc(S(=O)(=O)Oc2ccccc2C(C)C)c1 | 11 | 11 | 12 | 19 | 69 | 13.5 | 16 | 1.5 | – | – | – | – | – | – | –
CCCC(=O)Nc1cccc(S(=O)(=O)Oc2ccccc2C(C)C)c1 | 15 | 20 | 9.4 | 13 | 64.2 | 18.4 | 14.4 | 3 | – | – | – | – | – | – | –
CC(C)c1ccccc1OS(=O)(=O)c1ccc(NC(=O)CCl)cc1 | 1 | 3.9 | 2.9 | 5.6 | 60.9 | 21 | 18 | 0.1 | – | – | – | – | – | – | –
CCCCCC(=O)Nc1ccc(S(=O)(=O)Oc2ccccc2I)cc1 | 9.6 | 11 | 10 | 13 | 42.6 | 44.3 | 12.9 | 0.2 | – | – | – | – | – | – | –
CCC(=O)Nc1cccc(S(=O)(=O)Oc2ccccc2C(C)C)c1 | 12 | 25 | 14 | 22 | – | – | – | – | – | – | – | – | – | – | –
CC(C)c1ccccc1OS(=O)(=O)c1ccc(NC(=O)NCCCl)cc1 | – | – | – | – | – | – | – | – | – | 0.0034 | 1600 | – | – | – | –
CC(C)C(=O)Nc1ccc(S(=O)(=O)Oc2ccccc2C(C)C)cc1 | 4.9 | 11 | 8.6 | 14 | 62 | 10.5 | 27.3 | 0.2 | – | – | – | – | – | – | –
O=C(O)CCCc1ccc(N(CCCl)CCCl)cc1 | – | – | – | – | – | – | – | – | – | 5.3 | – | – | – | – | –
CC(C)c1ccccc1OS(=O)(=O)c1cccc(NC(=O)CCCl)c1 | 8.2 | > 40 | 12 | 11 | – | – | – | – | – | – | – | – | – | – | –
